# ChEMBL document CHEMBL1141449, “Diterpenes, sesquiterpenes, and a C15-acetogenin from the marine red alga Laurencia mariannensis” (2007)
# Active and inactive are the calls of the source. The calls are words filed in the database; no cut-off is given here.
# How the values were obtained:
# Aspergillus niger = assay: Antifungal activity against Aspergillus niger by standard agar diffusion test; format: functional, organism-based
# Outline: (§1)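 Agar diffusion assay following a cited standard method. Read-out is the diameter of the growth-inhibition zone, in mm.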
# Candida albicans = assay: Antifungal activity against Candida albicans by standard agar diffusion test; format: functional, organism-based; outline: as §1
# Escherichia coli = assay: Antibacterial activity against Escherichia coli by standard agar diffusion test; format: functional; outline: as §1
# Staphylococcus aureus = assay: Antibacterial activity against Staphylococcus aureus by standard agar diffusion test; format: functional; outline: as §1
SMILES,Activity (Aspergillus niger),Activity (Candida albicans),inhibition zone (IZ) (Escherichia coli) [mm],inhibition zone (IZ) (Staphylococcus aureus) [mm]
C=C1CC[C@H](Br)C(C)(C)[C@@]12CCC(C)=C(Cl)C2,inactive,inactive,–,–
C=C1CC[C@H](Br)C(C)(C)[C@]12CC[C@@]1(C)[C@H](C2)[C@](C)(O)[C@H](O)C[C@@H]1Br,inactive,inactive,6.5,6.5
CC/C(Br)=C/C=C\C1=C(Br)[C@H]2O[C@H](C=C=CBr)C[C@H]2O1 [LAURENMARIALLENE],inactive,inactive,7,–
C=C[C@]1(C)CC[C@H]2C(C)=CC[C@@H](C)[C@]2(C)O1,inactive,inactive,–,–
